Source: ChEMBL document CHEMBL1121975, “Effect of N,N'-diethyl-1,2-bis(2,6-dichloro-4-hydroxyphenyl)ethylenediamines on the 7,12-dimethylbenz[a]anthracene-induced mammary carcinoma of the rat” (1982)

How the values were obtained:
[1] = species on record: Rattus norvegicus; experiment: (§1) Increased total tumor area (>150%) in DMBA-induced mammary carcinoma in rats; assay type: functional
In short: (§2)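 Sprague-Dawley rats bearing DMBA-induced mammary tumours, randomized in groups of 10 between days 35 and 70 after induction. Dosing was sc in olive oil at 2 or 6 mg/kg: a single dose daily Monday–Thursday and a double dose Friday, for 4 weeks. Tumour number was taken at test start. Complete remission = not palpable; partial = ≤50% of initial size; static = 51-150% of initial size.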

[2] = species on record: Rattus norvegicus; experiment: (§3) Unchanged total tumor area (51-150%) in DMBA-induced mammary carcinoma in rats; assay type: functional; in short: as §2
[3] = tested on: Rattus norvegicus; experiment: Change in body weight in rats after 7 days at 6 mg/kg dose; assay type: functional
[4] = tested on: Rattus norvegicus; experiment: Complete remission of DMBA-induced mammary carcinoma in rats at 2 mg/kg dose; assay type: functional; in short: as §2
[5] = tested on: Rattus norvegicus; experiment: Progression of DMBA-induced mammary carcinoma in rats at 6 mg/kg dose; assay type: functional; in short: as §2
[6] = tested on: Rattus norvegicus; experiment: Progression of DMBA-induced mammary carcinoma in rats at 2 mg/kg dose; assay type: functional; in short: as §2
[7] = tested on: Rattus norvegicus; experiment: Tumour number in DMBA-induced mammary carcinoma in rats at 6 mg/kg dose; assay type: functional; in short: as §2
[8] = tested on: Rattus norvegicus; experiment: Complete remission of DMBA-induced mammary carcinoma in rats at 6 mg/kg dose; assay type: functional; in short: as §2
[9] = species on record: Rattus norvegicus; experiment: as §1; assay type: functional; in short: as §2; remark: listed apart in the source
[10] = species on record: Rattus norvegicus; experiment: (§4) Partial remission of DMBA-induced mammary carcinoma in rats; assay type: functional; in short: as §2
[11] = species on record: Rattus norvegicus; experiment: as §4; assay type: functional; in short: as §2; remark: listed apart in the source
[12] = species on record: Rattus norvegicus; experiment: as §3; assay type: functional; in short: as §2; remark: listed apart in the source
[13] = tested on: Rattus norvegicus; experiment: Tumour number in DMBA-induced mammary carcinoma in rats at 2 mg/kg dose; assay type: functional; in short: as §2
[14] = tested on: Rattus norvegicus; experiment: Change in body weight in rats after 7 days at 2 mg/kg dose; assay type: functional
[15] = target: Estrogen receptor (Bos taurus) (UniProt Q9XSB5+P49884); experiment: Displacement of [3H]- estradiol from calf uterine estrogen receptor; assay type: protein assay
In short: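 Competitive binding with calf uterine cytosol as the estrogen receptor source, [3H]estradiol as tracer, and dextran-charcoal separation. RBA = (molar concentration of E2 / molar concentration of inhibitor needed to reduce bound [3H]E2 by 50%) × 100, with 17β-estradiol = 100.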

[16] = species on record: Rattus norvegicus; experiment: as §1; assay type: functional; in short: as §2; remark: listed apart in the source

CCNC(c1c(Cl)cc(O)cc1Cl)C(NCC)c1c(Cl)cc(O)cc1Cl (racemic) [listing 1 of 2 here]
Progressed tumors [1]: 54%
Static tumors [2]: 23%
Change of body weight [3]: -2%
Change of tumor area [3]: -24%
Complete remission [4]: 14%
New tumors [5]: 15
New tumors [6]: 18
No. of tumors [7]: 28
Complete remission [8]: 35%
Progressed tumors [9]: 16%
Partial remission [10]: 11%
Partial remission [11]: 26%
Static tumors [12]: 21%
No. of tumors [13]: 34
Change of body weight [14]: 0%
Change of tumor area [14]: 282%

CCCNC(c1c(Cl)cc(O)cc1Cl)C(NCCC)c1c(Cl)cc(O)cc1Cl (racemic)
relative binding affinity (RBA) [15]: 1

CCNC(c1c(Cl)cc(O)cc1Cl)C(NCC)c1c(Cl)cc(O)cc1Cl (racemic) [listing 2 of 2 here]
relative binding affinity (RBA) [15]: 2.1

CNC(c1c(Cl)cc(O)cc1Cl)C(NC)c1c(Cl)cc(O)cc1Cl (racemic)
relative binding affinity (RBA) [15]: 1.3

CCNC(c1c(Cl)cc(O)cc1Cl)C(NCC)c1c(Cl)cc(O)cc1Cl (stereo in doubt) [listing 1 of 2 here]
Static tumors [2]: 16%
Change of body weight [3]: -4%
Change of tumor area [3]: -74%
Complete remission [4]: 50%
New tumors [5]: 6
New tumors [6]: 7
No. of tumors [7]: 26
Complete remission [8]: 28%
Progressed tumors [9]: 3%
Partial remission [10]: 14%
Partial remission [11]: 53%
Static tumors [12]: 10%
Progressed tumors [16]: 26%
No. of tumors [13]: 35
Change of body weight [14]: -6%
Change of tumor area [14]: 29%

CCCNC(c1c(Cl)cc(O)cc1Cl)C(NCCC)c1c(Cl)cc(O)cc1Cl (stereo in doubt)
relative binding affinity (RBA) [15]: 8.2

CCNC(c1c(Cl)cc(O)cc1Cl)C(NCC)c1c(Cl)cc(O)cc1Cl (stereo in doubt) [listing 2 of 2 here]
relative binding affinity (RBA) [15]: 8.6

CNC(c1c(Cl)cc(O)cc1Cl)C(NC)c1c(Cl)cc(O)cc1Cl (stereo in doubt)
relative binding affinity (RBA) [15]: 2.3
